From publication PMC6357737 (Science Advances, 2019)

What was measured:
Bmal1-dLuc U2OS cells = assay: Cell-based circadian assay, Bmal1-dLuc reporter; parameters: species or system human
Method in brief: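 Stable U2OS Bmal1-dLuc cells were seeded at 3000 per well in DMEM/10% FBS. After 2 days, B27/HEPES explant medium with 0.2 or 1 mM luciferin (pH 7.2) was added, plus compound (final 0.7% DMSO). Luminescence was read every 100 min for 5 days, first day excluded. Period came from curve fitting; intensity was averaged over the run; n = 4. LogEC50 was from sigmoidal fits of threefold 12-point series.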

Caki-2 = assay: Proliferation assay of RCC line Caki-2; format: cell-based, human; settings: Caki-2, 2 days
Method in brief: (§1)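 Lines were kept in RPMI-1640/10% FBS and plated 1 day before treatment. Seeding per well: Caki-2 and A704 at 2.0 × 10^4; 786-O, A498, 769-P and ACHN at 1.0 × 10^4; RCC4+vec at 0.7 × 10^4; RCC4+VHL at 0.8 × 10^4. Two days after dosing, cells were stained with Hoechst 33342 (2 μg/ml, 1 h) and counted by imaging.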

A704 = assay: Proliferation assay of RCC line A704; format: cell-based, human; settings: A704, 2 days
Method in brief: as §1

ACHN = assay: Proliferation assay of RCC line ACHN; format: cell-based, human; settings: 2 days
Method in brief: as §1

Per2-dLuc U2OS cells = assay: Cell-based circadian assay, Per2-dLuc reporter; parameters: species or system human
[1] = tested on: cells differentiated from Per2::LucSV knock-in ES cells; assay: Circadian assay in differentiated ES cells; format: cell-based, mouse
Method in brief: (§2)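 ES cells were kept on feeder fibroblasts; Per2 was disrupted by CRISPR-Cas9 in Bmal1-Luc ES cells. Embryoid bodies formed over 2 days in low-attachment wells, then grew 26 days on gelatin. On day 28, cells got 100 nM dexamethasone for 1 h, then 0.2 mM luciferin with compound. Luminescence was integrated 1 min every 20 min; period came from sine-wave fitting. Replicates: Per2::LucSV n = 4; Per2 knockout versus wild-type n = 3 to 4.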

[2] = tested on: lung explants from Per2::Luc mice; assay: Circadian rhythms in lung explants; format: cell-based, mouse
Method in brief: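 Lung pieces from Per2::Luc knock-in mice were cultured in luciferin-containing explant medium with compound (final 0.24% DMSO). Luminescence was recorded every 30 min for 5 days, excluding the first day. Period was derived by curve fitting.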

CK2 [3] = target: CK2 (Homo sapiens, UniProt P68400); assay: biochemical
PIM2 = PIM2 (Homo sapiens, UniProt Q9P1W9); assay: In vitro PIM2 kinase assay; format: biochemical
Method in brief: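 Kinase-Glo assay measuring remaining ATP. Compound was added (final 5% DMSO) and reactions were started with ATP (final 3 μM). PIM2 ran at 30°C for 3 h. The CK2 comparator used CK2 (1.5 ng/μl) with 50 μM substrate peptide in 40 mM tris, 10 mM MgCl2, 0.5 mM DTT, 150 mM NaCl, pH 7.5, at 37°C for 1.5 h.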

CLK2 = CLK2 (Homo sapiens, UniProt P49760); assay: In vitro CLK2 kinase assay; format: biochemical
CKIδ = CKIδ (Homo sapiens, UniProt P48730); assay: In vitro CKIδ kinase assay; format: biochemical
CKIα = CKIα (Homo sapiens, UniProt P48729); assay: In vitro CKIα kinase assay; format: biochemical
CRY1 = CRY1 (Mus musculus, UniProt P97784); assay: CRY1 degradation assay; format: cell-based; settings: CRY1-LUC HEK293 cells, 24 h
GSK-3β = GSK-3β (Homo sapiens, UniProt P49841); assay: Kinase profiling; format: biochemical; settings: 5 μM
[4] = tested on: 59 kinases from a variety of classes; assay: Kinase profiling, panel of 60 kinases; format: biochemical; settings: 5 μM
CK2 [5] = target: T1, CK2 (Homo sapiens, UniProt P19784+P68400); assay: Cellular CK2 activity, anti-phospho CK2 substrate immunoblot, HEK293T; format: cell-based; settings: HEK293T cells, 24 hours, various concentrations
CK2 [6] = target: T1, CK2; assay: Cellular CK2 activity, anti-phospho CK2 substrate immunoblot, U2OS; format: cell-based; settings: U2OS cells, 24 hours, concentrations similar to those that affected circadian period
PKA (protein kinase A) = assay: Anti-phospho PKA substrate immunoblot, HEK293T; format: cell-based, human; settings: HEK293T cells, 24 hours
Method in brief: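 HEK293T cells exposed to a range of test compound concentrations for 24 hours. Lysates were immunoblotted with anti-phospho CK2 substrate antibody, then the membrane was reprobed with anti-phospho PKA substrate and anti-β-actin antibodies.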

PER2 = assay: Phosphoproteomics of Flag-tagged PER2 in HEK293T cells; format: cell-based, mouse; settings: full-length PER2, 8 μM, 24 h (table S1)
Method in brief: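 HEK293T cells were reverse-transfected (Lipofectamine 2000) with C-terminal 3XFlag-tagged mouse PER2 plus CK2α. After 24 h, they received 0 or 8 μM compound for 24 h. Lysis was in 1% NP-40 buffer (pH 8.0) with phosphatase inhibitors, followed by anti-Flag immunoprecipitation and LC-MS/MS after four-protease digestion. Phosphorylation was expressed as phosphopeptide/total peptide spectra, and the effect as the treated/control ratio.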

BMAL1 S90 = BMAL1 S90 phosphorylation immunoblot in NIH-3T3 cells; format: cell-based, mouse; settings: 10 μM, different times
Method in brief: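 NIH-3T3 cells were exposed to 10 μM test compound for varying times. Lysates were immunoprecipitated with anti-BMAL1 antibody, then immunoblotted with anti-P-BMAL1-S90 and anti-BMAL1 antibodies. Protein was quantified by Bradford.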

[7] = tested on: Per2 knockout cells differentiated from ES cells; assay: Circadian assay in Per2 knockout cells differentiated from Bmal1-Luc ES cells; format: cell-based, mouse
Method in brief: as §2

A498 = assay: Proliferation assay of RCC line A498; format: cell-based, human; settings: A498, 2 days
Method in brief: as §1

769-P = assay: Proliferation assay of RCC line 769-P; format: cell-based, human; settings: 2 days
Method in brief: as §1

786-O = assay: Proliferation assay of RCC line 786-O; format: cell-based, human; settings: 2 days
Method in brief: as §1

RCC4+vec = assay: Proliferation assay of RCC line RCC4+vec; format: cell-based, human; settings: 2 days
Method in brief: as §1

RCC4+VHL = assay: Proliferation assay of RCC line RCC4+VHL; format: cell-based, human; settings: 2 days
Method in brief: as §1

MLL-AF9 leukemia cells = assay: Proliferation assay of MLL-AF9 leukemia cells; format: cell-based; settings: mouse MLL-AF9 leukemia cells, 2 days
Method in brief: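 GFP-positive MLL-AF9 leukemia cells were taken from leukemic mouse bone marrow and kept in IMDM/10% FBS with SCF 20 ng/ml and mIL-3, mIL-6 and GM-CSF at 10 ng/ml each. Cells were plated at 2.0 × 10^4 per well with compound, incubated at 37°C for 2 days, then counted by flow cytometry.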

[8] = tested on: LSK hematopoietic progenitor cells; assay: Proliferation assay of LSK hematopoietic progenitor cells; format: cell-based, mouse; settings: LSK hematopoietic progenitor cells (normal counterpart), 2 days
Method in brief: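 LSK progenitors were maintained in StemSpan with SCF and TPO (100 ng/ml each). Cells were plated at 1.0 × 10^4 per well with compound, held at 37°C for 2 days, then counted by flow cytometry.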

OCI-AML3 = assay: Proliferation assay of OCI-AML3 cells; format: cell-based, human; settings: OCI-AML3, 4 days
Method in brief: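 OCI-AML3 cells were kept in MEM alpha/20% FBS, plated at 1.0 × 10^4 per well with compound, and incubated at 37°C for 4 days. Viability was read with Cell Counting Kit-8.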

[9] = tested on: MLL-AF9 tissues (spleen and bone marrow explants); format: cell-based, mouse; settings: MLL-AF9 tissues relative to the control
Method in brief: (§3)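 Explants: spleen and bone marrow from transplant mice. MLL-AF9 leukemia cells derived from Per2::Luc bone marrow were serially transplanted into nonreporter C57BL/6J mice. Controls were C57BL/6J recipients of Per2::Luc bone marrow, used 3 months later. Tissue was cultured in luciferin explant medium with compound (0.24% DMSO final). Luminescence was read every 30 min for 5 days, first day excluded. Period was curve-fitted; intensity was averaged over the run. MLL-AF9 n = 11; control n = 10 to 20.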

[10] = tested on: control spleen and bone marrow explants; assay: Per2::Luc rhythms in control spleen and bone marrow explants; format: cell-based, mouse
Method in brief: as §3

[11] = target: recombinant CK2 (α2β2 tetramer) (Homo sapiens, UniProt P68400); format: binding; settings: recombinant CK2, agarose-conjugated GO457, immunoblot
[12] = tested on: CK2α (CSNK2A1), CK2α′ (CSNK2A2), CK2β (CSNK2B), and GSK-3β (GSK3B); format: binding, human; settings: U2OS cell lysate, 50 μM free compound
Method in brief: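 Unsynchronized confluent U2OS cells (1.6 × 10^8) were Dounce-homogenized in MOPS/EGTA/MgCl2/DTT buffer (pH 7.2) and sonicated. NP-40 was added to 0.5%, and the extract was cleared at 14,000g. Halves were preincubated with 0 or 50 μM free compound (0.5% DMSO) at 4°C for 30 min, then with the agarose-conjugated probe for 1 h. Bound proteins were in-gel digested for nanoLC-MS/MS; two independent experiments.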

T1 sequence (P68400 whole entry): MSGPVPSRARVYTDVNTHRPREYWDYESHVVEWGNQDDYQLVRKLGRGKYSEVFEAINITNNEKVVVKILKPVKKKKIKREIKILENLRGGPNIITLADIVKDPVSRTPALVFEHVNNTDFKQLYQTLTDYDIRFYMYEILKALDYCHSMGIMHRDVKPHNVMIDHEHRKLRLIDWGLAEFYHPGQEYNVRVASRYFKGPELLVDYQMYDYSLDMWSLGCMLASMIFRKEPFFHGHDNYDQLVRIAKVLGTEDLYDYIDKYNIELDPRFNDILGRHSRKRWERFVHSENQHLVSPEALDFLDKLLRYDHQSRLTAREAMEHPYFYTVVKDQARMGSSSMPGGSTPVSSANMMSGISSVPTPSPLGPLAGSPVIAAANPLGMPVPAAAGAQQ
T1 sequence (P19784 whole entry): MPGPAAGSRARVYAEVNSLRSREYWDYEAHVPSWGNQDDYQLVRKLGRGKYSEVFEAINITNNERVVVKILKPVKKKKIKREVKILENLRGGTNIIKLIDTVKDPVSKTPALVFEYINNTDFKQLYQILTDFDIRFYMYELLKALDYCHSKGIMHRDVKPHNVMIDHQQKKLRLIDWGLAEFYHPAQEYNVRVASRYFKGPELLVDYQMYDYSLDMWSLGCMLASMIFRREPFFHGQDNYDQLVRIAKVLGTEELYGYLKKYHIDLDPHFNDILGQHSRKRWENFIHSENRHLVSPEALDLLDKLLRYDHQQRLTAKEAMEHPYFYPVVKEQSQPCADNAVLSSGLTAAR
T1 sequence (P67870 whole entry partner): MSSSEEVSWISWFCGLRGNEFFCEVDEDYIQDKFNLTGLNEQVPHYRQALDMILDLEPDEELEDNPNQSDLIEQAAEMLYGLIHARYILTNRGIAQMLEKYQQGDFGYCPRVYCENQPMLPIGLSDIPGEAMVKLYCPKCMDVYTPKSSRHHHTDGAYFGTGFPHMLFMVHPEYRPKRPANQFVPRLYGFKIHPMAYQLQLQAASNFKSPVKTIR
Chain of CK2 (Homo sapiens, UniProt P68400) (P68400 whole entry): as the sequence (P68400 whole entry) above
Chain of CK2 (Homo sapiens, UniProt P68400) (P67870 whole entry partner): as the sequence (P67870 whole entry partner) above
Chain of PIM2 (Q9P1W9 whole entry): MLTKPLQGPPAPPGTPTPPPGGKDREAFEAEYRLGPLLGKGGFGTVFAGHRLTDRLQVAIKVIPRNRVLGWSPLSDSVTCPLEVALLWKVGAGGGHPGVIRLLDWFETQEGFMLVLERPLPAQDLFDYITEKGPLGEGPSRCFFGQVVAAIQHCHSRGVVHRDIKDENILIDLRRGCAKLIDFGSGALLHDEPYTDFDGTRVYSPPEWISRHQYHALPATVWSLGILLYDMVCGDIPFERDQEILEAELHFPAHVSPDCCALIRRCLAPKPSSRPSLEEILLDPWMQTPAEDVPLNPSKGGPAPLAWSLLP
Chain of GSK-3β (P49841 whole entry): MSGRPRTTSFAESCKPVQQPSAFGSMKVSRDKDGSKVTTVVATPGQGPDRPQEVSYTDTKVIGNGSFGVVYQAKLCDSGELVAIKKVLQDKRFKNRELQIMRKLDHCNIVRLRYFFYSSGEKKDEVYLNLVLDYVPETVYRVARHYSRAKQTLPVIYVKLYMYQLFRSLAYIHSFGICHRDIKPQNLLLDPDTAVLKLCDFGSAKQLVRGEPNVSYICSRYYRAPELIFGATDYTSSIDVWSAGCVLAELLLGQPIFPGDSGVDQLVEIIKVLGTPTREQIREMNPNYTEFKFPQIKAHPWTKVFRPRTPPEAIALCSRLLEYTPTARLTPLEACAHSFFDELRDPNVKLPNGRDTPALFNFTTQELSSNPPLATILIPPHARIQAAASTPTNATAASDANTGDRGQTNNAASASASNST
Chain of CLK2 (P49760 whole entry): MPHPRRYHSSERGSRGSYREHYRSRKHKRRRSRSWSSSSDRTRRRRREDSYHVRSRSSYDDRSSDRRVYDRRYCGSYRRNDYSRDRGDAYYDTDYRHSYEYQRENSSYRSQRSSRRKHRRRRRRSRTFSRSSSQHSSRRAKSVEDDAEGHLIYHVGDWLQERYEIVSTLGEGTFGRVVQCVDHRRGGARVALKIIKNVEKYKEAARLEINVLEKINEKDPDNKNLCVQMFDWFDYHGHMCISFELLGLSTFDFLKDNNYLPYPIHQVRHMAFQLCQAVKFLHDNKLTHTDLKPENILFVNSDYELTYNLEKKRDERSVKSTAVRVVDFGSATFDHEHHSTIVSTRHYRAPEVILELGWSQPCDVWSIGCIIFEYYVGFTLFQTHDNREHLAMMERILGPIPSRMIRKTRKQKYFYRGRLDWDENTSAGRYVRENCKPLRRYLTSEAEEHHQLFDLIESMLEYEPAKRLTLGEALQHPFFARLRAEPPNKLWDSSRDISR
Chain of recombinant CK2 (α2β2 tetramer) (P68400 whole entry): as the sequence (P68400 whole entry) above
Chain of recombinant CK2 (α2β2 tetramer) (P67870 whole entry partner): as the sequence (P67870 whole entry partner) above
Chain of CRY1 (P97784 whole entry): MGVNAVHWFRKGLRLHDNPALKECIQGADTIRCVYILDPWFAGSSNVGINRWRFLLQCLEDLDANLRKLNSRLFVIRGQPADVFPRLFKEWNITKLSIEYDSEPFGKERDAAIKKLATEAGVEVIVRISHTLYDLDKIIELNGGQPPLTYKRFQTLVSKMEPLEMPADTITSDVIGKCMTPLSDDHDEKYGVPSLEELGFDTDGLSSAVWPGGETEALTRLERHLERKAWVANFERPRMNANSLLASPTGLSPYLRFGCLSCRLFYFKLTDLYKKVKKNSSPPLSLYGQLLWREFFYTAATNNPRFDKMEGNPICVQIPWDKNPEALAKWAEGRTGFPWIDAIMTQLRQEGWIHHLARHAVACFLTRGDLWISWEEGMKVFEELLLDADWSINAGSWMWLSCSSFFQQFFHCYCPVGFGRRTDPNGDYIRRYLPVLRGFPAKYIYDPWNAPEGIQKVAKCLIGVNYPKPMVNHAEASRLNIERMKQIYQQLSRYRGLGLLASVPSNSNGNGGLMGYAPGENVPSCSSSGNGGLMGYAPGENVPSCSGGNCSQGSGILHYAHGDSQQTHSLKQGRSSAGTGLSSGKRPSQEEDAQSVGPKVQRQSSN
Chain of CKIδ (P48730 whole entry, species assumed): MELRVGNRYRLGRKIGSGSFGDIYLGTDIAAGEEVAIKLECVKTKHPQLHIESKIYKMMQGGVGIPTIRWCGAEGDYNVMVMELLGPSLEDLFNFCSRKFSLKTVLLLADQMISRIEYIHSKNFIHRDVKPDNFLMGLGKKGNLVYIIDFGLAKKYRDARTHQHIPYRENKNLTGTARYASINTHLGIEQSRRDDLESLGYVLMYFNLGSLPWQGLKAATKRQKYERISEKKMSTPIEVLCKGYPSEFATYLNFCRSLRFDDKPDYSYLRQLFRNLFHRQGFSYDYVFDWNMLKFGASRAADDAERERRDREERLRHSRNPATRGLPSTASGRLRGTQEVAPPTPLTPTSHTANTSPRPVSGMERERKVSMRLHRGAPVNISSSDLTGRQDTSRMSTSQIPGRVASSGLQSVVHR
Chain of CKIα (P48729 whole entry, species assumed): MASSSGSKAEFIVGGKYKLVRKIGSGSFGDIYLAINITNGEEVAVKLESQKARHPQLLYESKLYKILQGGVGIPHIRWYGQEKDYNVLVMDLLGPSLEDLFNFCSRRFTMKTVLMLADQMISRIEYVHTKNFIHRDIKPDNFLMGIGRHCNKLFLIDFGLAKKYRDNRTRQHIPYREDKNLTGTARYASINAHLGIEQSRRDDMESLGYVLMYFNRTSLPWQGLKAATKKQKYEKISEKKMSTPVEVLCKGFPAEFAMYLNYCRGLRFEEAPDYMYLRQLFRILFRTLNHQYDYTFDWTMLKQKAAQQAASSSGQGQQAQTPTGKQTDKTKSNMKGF

SMILES: O=C(O)c1ccc2c(c1)nc(Nc1cccc(Cl)c1)c1ccncc12 [CX-4945, reference compound]
- Effect on luminescence (reporter signal intensity) (Bmal1-dLuc U2OS cells; vs DMSO control): severe reduction in luminescence
- Cell growth (Caki-2): inhibited growth
- Cell growth (A704): less of an effect
- Cell growth (ACHN): less of an effect

SMILES: CN(C)c1nc2c(Br)c(Br)c(Br)c(Br)c2[nH]1 [DMAT, reference compound]
- Effect on luminescence (reporter signal intensity) (Bmal1-dLuc U2OS cells; vs DMSO control): severe reduction in luminescence

SMILES: COc1cc(/C=N/n2c(SC)nnc2-c2ccccc2)c(Br)cc1O [GO289]
- Effect on circadian period (Bmal1-dLuc U2OS cells): dose-dependent lengthening of circadian period
- Effect on luminescence (reporter signal intensity) (Bmal1-dLuc U2OS cells; vs DMSO control): little effect on luminescence
- Lengthening of circadian period (Bmal1-dLuc U2OS cells; vs DMSO control): more than 12 hours
- Effect on circadian period (Per2-dLuc U2OS cells): dose-dependent lengthening of circadian period
- Effect on circadian period [1]: lengthened periods
- Effect on circadian period [2]: lengthened periods
- IC50 (CK2 [3]): 0.007 µM
- IC50 (PIM2): 13 µM
- IC50 ratio against CK2 over PIM family kinase (PIM2) (PIM2; PIM2 IC50 relative to CK2 IC50): > 1000
- IC50 (CLK2): > 50 µM
- Effect on CKIδ activity in vitro (CKIδ): minor effects
- Effect on CKIα activity in vitro (CKIα): minor effects
- CRY1 stabilization in cell-based degradation assay (CRY1): no stabilization of CRY1
- Effect on GSK-3β activity (GSK-3β): minor effect
- Effect on the activity of 59 kinases [4]: only a moderate or minor effect
- Phosphorylation of CK2 substrates (anti-phospho CK2 substrate antibody) (CK2 [5]): reduced by GO289 in a dose-dependent manner
- Cellular CK2 activity (anti-phospho CK2 substrate antibody) (CK2 [6]): Inhibition of cellular CK2 activity
- Signal of anti-phospho PKA substrate antibody (PKA (protein kinase A)): not affected by GO289
- Phosphorylation of PER2 T12/S13 and S53 (previously reported CK2 sites) (PER2): either unchanged or up-regulated
- BMAL1 S90 phosphorylation (immunoblot) (BMAL1 S90): down-regulation
- Period lengthening of Bmal1-Luc rhythms in Per2 knockout vs wild-type cells [7]: slightly enhanced
- Cell growth (Caki-2): strongly inhibited
- Cell growth (A498): strongly inhibited
- Cell growth (769-P): strongly inhibited
- Cell growth (786-O): less affected
- Cell growth (RCC4+vec): less affected
- Cell growth (RCC4+VHL): less affected
- Cell growth (A704): less affected
- Cell growth (ACHN): less affected
- Cell growth (MLL-AF9 leukemia cells): significantly reduced growth
- Cell growth [8]: much less affected
- Cell growth (OCI-AML3): sensitive to GO289
- Luminescence intensity of Per2::Luc reporter [9]: severe reduction in luminescence
- Effect on circadian period [10]: lengthened circadian period
- Competition of CK2 interaction with affinity probe [11]: blocked by increasing concentrations of free GO289
- Competition of protein interactions with affinity probe [12]: blocked by free GO289

SMILES: Cc1cc2sc(NC(=O)Cc3ccccc3)nc2cc1Cl [LH846, reference compound]
- Phosphorylation of CK2 substrates (anti-phospho CK2 substrate antibody) (CK2 [5]): neither the CKIδ inhibitor LH846 nor the GSK-3 inhibitor CHIR-99021 altered the CK2-specific phosphorylation pattern

SMILES: COc1cc(/C(C)=N/n2c(SC)nnc2-c2ccccc2)c(Br)cc1O [compound 27]
- CK2 inhibitory activity in vitro (CK2 [3]; in vitro CK2 kinase assay (fig. S5)): complete loss of CK2 inhibition
